Assay results taken from ChEMBL document CHEMBL5678818, “Discovery of potent SOS1 inhibitors that block RAS activation via disruption of the RAS-SOS1 interaction” (Proc Natl Acad Sci U S A, 2019).
Active and inactive are the calls of the source. The rule behind the calls is not given here.

Key:
[1] = target: T1, Non-receptor tyrosine-protein kinase TNK1 (Homo sapiens) (UniProt Q13470); assay: Inhibition of TNK1 (unknown origin) assessed as residual activity at 100 nM by KINOMEscan analysis relative to control
T1 sequence (whole entry): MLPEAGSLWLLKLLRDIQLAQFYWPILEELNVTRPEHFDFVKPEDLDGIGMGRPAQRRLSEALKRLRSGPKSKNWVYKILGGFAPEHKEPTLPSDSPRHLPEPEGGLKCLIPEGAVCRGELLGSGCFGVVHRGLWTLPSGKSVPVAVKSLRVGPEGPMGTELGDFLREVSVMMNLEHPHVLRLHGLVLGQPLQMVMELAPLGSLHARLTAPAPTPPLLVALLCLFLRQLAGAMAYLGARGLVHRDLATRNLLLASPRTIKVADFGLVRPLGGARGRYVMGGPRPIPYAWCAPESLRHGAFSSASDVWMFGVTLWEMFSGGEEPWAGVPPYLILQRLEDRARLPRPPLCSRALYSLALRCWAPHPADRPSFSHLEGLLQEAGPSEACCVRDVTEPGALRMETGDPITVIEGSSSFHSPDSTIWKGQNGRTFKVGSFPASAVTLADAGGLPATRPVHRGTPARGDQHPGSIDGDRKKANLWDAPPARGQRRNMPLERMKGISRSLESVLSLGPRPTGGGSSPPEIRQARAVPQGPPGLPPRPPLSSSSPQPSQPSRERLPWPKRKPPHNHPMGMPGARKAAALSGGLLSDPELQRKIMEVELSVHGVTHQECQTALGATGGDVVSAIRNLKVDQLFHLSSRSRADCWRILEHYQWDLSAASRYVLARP

[2] = target: Serine/threonine-protein kinase MRCK alpha (Homo sapiens) (UniProt Q5VT25); assay: Inhibition of MRCKA (unknown origin) assessed as residual activity at 100 nM by KINOMEscan analysis relative to control
Chain of Serine/threonine-protein kinase MRCK alpha (Homo sapiens) (Q5VT25 whole entry): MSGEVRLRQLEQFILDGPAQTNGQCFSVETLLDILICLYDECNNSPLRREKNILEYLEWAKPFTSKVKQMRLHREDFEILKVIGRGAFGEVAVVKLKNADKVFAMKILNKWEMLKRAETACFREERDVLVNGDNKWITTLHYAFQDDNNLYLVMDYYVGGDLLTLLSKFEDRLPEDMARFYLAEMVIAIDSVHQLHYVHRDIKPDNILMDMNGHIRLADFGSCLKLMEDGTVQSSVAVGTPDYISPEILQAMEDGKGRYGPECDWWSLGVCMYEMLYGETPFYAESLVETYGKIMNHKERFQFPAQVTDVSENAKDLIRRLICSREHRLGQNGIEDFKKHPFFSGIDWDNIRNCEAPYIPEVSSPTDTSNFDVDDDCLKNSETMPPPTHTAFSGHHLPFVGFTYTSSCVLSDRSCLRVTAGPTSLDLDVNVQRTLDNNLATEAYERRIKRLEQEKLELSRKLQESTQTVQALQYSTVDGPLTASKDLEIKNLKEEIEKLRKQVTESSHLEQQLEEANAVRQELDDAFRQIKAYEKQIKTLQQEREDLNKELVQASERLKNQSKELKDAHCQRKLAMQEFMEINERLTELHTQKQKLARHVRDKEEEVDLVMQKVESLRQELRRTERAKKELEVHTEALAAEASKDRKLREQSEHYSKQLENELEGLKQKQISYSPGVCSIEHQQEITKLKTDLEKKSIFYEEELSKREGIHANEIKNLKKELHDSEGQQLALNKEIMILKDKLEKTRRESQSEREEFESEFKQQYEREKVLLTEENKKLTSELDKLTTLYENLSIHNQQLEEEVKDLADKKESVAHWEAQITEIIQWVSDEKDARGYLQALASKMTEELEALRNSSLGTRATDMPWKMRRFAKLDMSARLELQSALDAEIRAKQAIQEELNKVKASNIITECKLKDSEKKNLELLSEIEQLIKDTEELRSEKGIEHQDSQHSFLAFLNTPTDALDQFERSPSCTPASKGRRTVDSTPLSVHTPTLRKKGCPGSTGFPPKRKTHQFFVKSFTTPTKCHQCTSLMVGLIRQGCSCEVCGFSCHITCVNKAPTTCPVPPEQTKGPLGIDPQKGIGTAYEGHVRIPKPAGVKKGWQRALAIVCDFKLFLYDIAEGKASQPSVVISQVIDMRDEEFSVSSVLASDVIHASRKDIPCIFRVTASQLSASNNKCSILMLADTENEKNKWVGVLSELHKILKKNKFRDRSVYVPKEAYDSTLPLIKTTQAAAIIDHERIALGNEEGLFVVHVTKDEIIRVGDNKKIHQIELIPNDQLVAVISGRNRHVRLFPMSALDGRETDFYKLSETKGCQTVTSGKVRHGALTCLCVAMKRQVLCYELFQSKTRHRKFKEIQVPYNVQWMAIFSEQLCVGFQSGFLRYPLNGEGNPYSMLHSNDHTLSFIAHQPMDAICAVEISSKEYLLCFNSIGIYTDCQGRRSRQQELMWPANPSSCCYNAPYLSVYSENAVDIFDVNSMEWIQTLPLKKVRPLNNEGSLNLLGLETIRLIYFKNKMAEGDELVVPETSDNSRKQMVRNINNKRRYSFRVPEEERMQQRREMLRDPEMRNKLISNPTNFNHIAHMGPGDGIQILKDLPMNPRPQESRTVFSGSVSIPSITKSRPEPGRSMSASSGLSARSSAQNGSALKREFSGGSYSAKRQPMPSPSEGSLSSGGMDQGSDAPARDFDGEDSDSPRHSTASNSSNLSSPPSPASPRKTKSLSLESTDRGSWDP

[3] = target: T2, Serine/threonine-protein kinase Nek2 (Homo sapiens) (UniProt P51955); assay: Inhibition of NEK2 (unknown origin) assessed as residual activity at 100 nM by KINOMEscan analysis relative to control
T2 sequence (whole entry): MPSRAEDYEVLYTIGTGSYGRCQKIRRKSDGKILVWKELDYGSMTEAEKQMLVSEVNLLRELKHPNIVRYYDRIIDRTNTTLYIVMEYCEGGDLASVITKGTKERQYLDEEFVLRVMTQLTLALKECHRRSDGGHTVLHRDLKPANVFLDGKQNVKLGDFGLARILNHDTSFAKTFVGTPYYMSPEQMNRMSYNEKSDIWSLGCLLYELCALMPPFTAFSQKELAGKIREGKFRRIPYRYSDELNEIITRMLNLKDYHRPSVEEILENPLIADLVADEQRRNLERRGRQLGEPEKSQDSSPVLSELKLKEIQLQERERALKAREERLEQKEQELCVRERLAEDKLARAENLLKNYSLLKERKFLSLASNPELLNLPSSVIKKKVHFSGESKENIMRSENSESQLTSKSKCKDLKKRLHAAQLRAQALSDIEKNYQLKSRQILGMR

[4] = target: Insulin-like growth factor 1 receptor (Homo sapiens) (UniProt P08069); assay: Inhibition of IGF1R (unknown origin) assessed as residual activity at 100 nM by KINOMEscan analysis relative to control
Chain of Insulin-like growth factor 1 receptor (Homo sapiens) (P08069 31-736 limits assumed): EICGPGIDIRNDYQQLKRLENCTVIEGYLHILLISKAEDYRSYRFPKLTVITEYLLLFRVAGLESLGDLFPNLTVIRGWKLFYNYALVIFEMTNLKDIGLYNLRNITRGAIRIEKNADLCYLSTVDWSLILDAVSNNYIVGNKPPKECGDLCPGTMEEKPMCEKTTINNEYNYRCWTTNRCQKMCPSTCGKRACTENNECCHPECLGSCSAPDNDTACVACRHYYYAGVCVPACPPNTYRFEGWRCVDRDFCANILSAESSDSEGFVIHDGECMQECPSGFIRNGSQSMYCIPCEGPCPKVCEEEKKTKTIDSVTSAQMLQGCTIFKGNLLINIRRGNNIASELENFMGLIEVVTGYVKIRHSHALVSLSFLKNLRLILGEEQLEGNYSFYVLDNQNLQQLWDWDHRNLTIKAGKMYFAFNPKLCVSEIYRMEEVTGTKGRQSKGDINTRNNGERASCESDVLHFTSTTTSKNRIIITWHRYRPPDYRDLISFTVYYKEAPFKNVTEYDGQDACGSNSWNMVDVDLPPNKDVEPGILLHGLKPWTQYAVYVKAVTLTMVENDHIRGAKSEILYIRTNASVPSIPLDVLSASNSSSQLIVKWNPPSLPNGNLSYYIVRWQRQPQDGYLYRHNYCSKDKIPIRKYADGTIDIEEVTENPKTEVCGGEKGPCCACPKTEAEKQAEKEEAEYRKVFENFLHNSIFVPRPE
Chain of Insulin-like growth factor 1 receptor (Homo sapiens) (P08069 741-1367 limits assumed): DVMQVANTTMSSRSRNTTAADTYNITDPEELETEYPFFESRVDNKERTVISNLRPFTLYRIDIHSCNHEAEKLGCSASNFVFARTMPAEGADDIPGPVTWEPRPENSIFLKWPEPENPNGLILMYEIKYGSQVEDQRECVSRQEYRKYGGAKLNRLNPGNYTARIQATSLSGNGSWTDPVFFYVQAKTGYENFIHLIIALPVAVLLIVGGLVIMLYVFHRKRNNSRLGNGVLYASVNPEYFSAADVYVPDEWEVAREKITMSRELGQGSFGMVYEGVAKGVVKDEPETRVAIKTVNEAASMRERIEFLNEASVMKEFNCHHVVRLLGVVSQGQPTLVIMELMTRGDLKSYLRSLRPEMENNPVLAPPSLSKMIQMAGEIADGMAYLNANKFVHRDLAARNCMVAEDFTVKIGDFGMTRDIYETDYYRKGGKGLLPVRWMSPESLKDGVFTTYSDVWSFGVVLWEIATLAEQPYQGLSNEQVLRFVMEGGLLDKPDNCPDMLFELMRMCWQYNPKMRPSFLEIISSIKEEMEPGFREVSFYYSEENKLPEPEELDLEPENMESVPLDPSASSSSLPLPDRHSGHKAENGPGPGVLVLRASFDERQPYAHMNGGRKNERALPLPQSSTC

[5] = target: Mitogen-activated protein kinase kinase kinase 10 (Homo sapiens) (UniProt Q02779); assay: Inhibition of MLK2 (unknown origin) assessed as residual activity at 100 nM by KINOMEscan analysis relative to control
Chain of Mitogen-activated protein kinase kinase kinase 10 (Homo sapiens) (Q02779 whole entry, looked up): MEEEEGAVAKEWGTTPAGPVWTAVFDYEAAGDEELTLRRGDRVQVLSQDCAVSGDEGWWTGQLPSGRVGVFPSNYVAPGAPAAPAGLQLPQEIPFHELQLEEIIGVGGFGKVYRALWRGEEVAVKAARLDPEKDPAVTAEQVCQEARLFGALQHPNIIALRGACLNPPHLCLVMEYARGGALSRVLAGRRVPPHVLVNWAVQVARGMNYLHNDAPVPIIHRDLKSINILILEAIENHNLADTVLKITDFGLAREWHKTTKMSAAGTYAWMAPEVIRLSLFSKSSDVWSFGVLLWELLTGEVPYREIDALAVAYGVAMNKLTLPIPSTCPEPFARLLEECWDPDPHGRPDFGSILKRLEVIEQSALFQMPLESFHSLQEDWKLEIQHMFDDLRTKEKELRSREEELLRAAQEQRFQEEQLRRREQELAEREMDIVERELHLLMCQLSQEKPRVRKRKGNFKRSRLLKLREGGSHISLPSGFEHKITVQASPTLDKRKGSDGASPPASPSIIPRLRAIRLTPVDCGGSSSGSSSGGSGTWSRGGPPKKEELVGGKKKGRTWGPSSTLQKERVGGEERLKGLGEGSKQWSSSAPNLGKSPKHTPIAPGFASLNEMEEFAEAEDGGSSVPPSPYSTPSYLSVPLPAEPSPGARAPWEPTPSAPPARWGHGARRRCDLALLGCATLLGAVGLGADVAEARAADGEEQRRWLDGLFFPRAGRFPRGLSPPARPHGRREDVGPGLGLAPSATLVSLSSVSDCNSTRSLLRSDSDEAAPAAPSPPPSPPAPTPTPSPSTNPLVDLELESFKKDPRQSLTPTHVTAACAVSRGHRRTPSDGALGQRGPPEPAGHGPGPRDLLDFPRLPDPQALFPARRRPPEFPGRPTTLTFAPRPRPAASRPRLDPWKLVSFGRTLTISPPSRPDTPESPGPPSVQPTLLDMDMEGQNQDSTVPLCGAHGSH

[6] = target: Activated CDC42 kinase 1 (Homo sapiens) (UniProt Q07912); assay: Inhibition of TNK2 (unknown origin) assessed as residual activity at 100 nM by KINOMEscan analysis relative to control
Chain of Activated CDC42 kinase 1 (Homo sapiens) (Q07912 whole entry, looked up): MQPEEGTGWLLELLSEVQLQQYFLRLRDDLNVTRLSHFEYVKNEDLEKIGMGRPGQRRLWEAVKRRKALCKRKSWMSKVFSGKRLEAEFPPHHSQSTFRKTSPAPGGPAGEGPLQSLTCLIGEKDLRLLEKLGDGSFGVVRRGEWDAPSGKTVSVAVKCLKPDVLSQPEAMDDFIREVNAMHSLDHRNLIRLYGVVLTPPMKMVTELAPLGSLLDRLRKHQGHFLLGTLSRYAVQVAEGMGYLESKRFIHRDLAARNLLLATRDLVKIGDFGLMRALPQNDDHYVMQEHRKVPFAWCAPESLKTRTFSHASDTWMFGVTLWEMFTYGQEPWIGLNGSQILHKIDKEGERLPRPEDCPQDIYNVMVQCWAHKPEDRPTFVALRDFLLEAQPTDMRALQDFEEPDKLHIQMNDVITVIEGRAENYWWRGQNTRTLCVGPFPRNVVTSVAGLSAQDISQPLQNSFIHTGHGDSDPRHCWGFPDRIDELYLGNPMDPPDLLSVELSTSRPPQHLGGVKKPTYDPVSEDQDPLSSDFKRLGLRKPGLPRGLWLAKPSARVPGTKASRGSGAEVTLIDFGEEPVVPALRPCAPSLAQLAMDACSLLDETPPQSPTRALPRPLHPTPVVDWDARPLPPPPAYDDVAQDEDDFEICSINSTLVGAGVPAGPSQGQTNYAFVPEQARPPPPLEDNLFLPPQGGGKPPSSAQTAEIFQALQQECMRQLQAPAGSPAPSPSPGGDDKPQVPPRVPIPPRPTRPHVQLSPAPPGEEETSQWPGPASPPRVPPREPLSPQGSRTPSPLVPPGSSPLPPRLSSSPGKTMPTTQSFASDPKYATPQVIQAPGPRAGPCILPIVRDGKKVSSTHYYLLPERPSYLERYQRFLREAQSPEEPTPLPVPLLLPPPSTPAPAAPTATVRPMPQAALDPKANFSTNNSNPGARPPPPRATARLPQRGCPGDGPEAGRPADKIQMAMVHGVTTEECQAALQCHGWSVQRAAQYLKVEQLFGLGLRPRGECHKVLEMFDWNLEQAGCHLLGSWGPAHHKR

[7] = target: T3, cGMP-dependent protein kinase 2 (Homo sapiens) (UniProt Q13237); assay: Inhibition of PRKG2 (unknown origin) assessed as residual activity at 100 nM by KINOMEscan analysis relative to control
T3 sequence (whole entry): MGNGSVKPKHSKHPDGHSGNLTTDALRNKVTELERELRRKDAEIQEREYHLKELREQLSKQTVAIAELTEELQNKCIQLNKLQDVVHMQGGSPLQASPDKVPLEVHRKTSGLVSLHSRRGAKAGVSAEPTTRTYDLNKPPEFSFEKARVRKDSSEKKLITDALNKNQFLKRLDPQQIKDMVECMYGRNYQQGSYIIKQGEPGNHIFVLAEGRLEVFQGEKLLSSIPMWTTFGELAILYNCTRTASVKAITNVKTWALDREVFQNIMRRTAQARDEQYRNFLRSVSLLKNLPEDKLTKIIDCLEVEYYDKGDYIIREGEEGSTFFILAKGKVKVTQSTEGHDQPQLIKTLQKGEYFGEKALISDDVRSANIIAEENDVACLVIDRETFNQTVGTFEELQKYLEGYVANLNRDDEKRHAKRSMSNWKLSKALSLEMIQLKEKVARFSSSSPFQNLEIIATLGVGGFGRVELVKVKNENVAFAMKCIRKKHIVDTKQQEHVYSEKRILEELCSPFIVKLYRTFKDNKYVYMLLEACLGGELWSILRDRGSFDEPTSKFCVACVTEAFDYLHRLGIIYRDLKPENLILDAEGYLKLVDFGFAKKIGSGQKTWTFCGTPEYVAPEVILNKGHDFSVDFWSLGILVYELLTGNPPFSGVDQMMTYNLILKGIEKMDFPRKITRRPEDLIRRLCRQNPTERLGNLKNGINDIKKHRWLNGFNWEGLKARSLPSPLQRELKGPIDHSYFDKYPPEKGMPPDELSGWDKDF

Calu-1 = assay: Effect on total ERK level in human Calu-1 cells incubated for 24 hrs by HTRF analysis; type: functional, cell-based
Outline: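 Calu-1 cells carry two KRAS G12C alleles and were sourced from CLS. Total and pERK levels were both analyzed after compound treatment.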

SMILES | Activity [1] | Activity [2] | Activity [3] | Activity [4] | Activity [5] | Activity [6] | Activity [7] | Activity (Calu-1)
COc1cc2ncnc(N[C@H](C)c3cccc4ccccc34)c2cc1OC | 86% | 14% | 100% | 82% | 100% | 100% | 70% | –
CNCc1ccccc1-c1csc([C@@H](C)Nc2nc(C)nc3cc(OC)c(OC)cc23)c1 [BAY-293] | – | – | – | – | – | – | – | inactive
